Reference: ChEMBL document CHEMBL1649407, “Part I: Synthesis, cancer chemopreventive activity and molecular docking study of novel quinoxaline derivatives” (Eur J Med Chem, 2011)

What was measured:
[1] = Cytotoxicity against human Raji cells assessed as cell viability at 1000 molar ratio by trypan blue staining method
Mus musculus [2] = test: Inhibition of DMBA-initiated/TPA-promoted carcinogenesis in ICR mouse assessed as mouse bearing papillomas at 85 nmol administered 1 hr before TPA treatment measured after 6 weeks by two-stage carcinogenesis test; format: functional; design: scale not given: the % may be the effect or the level left
Procedure, shortened: (§1)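 Female SPF ICR mice, 6 weeks old, 15 per group, backs shaved. Initiation: topical DMBA (390 nmol) in 0.1 mL acetone. Promotion began one week later: TPA (1.7 nmol) in 0.1 mL acetone, twice weekly. Test compound (85 nmol) in 0.1 mL acetone applied topically 1 h before each promotion. Papilloma-bearing mice and papillomas per mouse scored weekly for 20 weeks. Tumor type confirmed histologically. Student's t-test.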

Mus musculus [3] = test: Inhibition of DMBA-initiated/TPA-promoted carcinogenesis in ICR mouse assessed as mouse bearing papillomas at 85 nmol administered 1 hr before TPA treatment measured after 2 weeks by two-stage carcinogenesis test; format: functional; design: scale not given: the % may be the effect or the level left; procedure, shortened: as §1
Mus musculus [4] = test: Toxicity in topically treated ICR mouse assessed as inflammation; format: organism-based; details: in vivo, topical_or_ocular
Procedure, shortened: (§2)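 Treated areas of shaved back skin were inspected during the DMBA/TPA two-stage study, where test compound (85 nmol in acetone) was applied topically before each twice-weekly TPA promotion. Scored for lesional damage and for inflammation (edema, erosion, ulcer).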

Mus musculus [5] = test: Inhibition of DMBA-initiated/TPA-promoted carcinogenesis in ICR mouse assessed as mouse bearing papillomas at 85 nmol administered 1 hr before TPA treatment measured after 11 weeks by two-stage carcinogenesis test; format: functional; design: scale not given: the % may be the effect or the level left; procedure, shortened: as §1
Mus musculus [6] = test: Inhibition of DMBA-initiated/TPA-promoted carcinogenesis in ICR mouse assessed as mouse bearing papillomas at 85 nmol administered 1 hr before TPA treatment measured after 9 weeks by two-stage carcinogenesis test; format: functional; design: scale not given: the % may be the effect or the level left; procedure, shortened: as §1
Mus musculus [7] = test: Inhibition of DMBA-initiated/TPA-promoted carcinogenesis in ICR mouse assessed as mouse bearing papillomas at 85 nmol administered 1 hr before TPA treatment measured after 4 weeks by two-stage carcinogenesis test; format: functional; design: scale not given: the % may be the effect or the level left; procedure, shortened: as §1
Mus musculus [8] = test: Inhibition of DMBA-initiated/TPA-promoted carcinogenesis in ICR mouse assessed as mouse bearing papillomas at 85 nmol administered 1 hr before TPA treatment measured after 8 weeks by two-stage carcinogenesis test; format: functional; design: scale not given: the % may be the effect or the level left; procedure, shortened: as §1
Mus musculus [9] = test: Inhibition of DMBA-initiated/TPA-promoted carcinogenesis in ICR mouse assessed as mouse bearing papillomas at 85 nmol administered 1 hr before TPA treatment measured after 15 weeks by two-stage carcinogenesis test; format: functional; design: scale not given: the % may be the effect or the level left; procedure, shortened: as §1
Mus musculus [10] = test: Inhibition of DMBA-initiated/TPA-promoted carcinogenesis in ICR mouse assessed as mouse bearing papillomas at 85 nmol administered 1 hr before TPA treatment measured after 18 weeks by two-stage carcinogenesis test; format: functional; design: scale not given: the % may be the effect or the level left; procedure, shortened: as §1
Mus musculus [11] = test: Inhibition of DMBA-initiated/TPA-promoted carcinogenesis in ICR mouse assessed as mouse bearing papillomas at 85 nmol administered 1 hr before TPA treatment measured after 1 week by two-stage carcinogenesis test; format: functional; design: scale not given: the % may be the effect or the level left; procedure, shortened: as §1
Mus musculus [12] = test: Inhibition of DMBA-initiated/TPA-promoted carcinogenesis in ICR mouse assessed as mouse bearing papillomas at 85 nmol administered 1 hr before TPA treatment measured after 13 weeks by two-stage carcinogenesis test; format: functional; design: scale not given: the % may be the effect or the level left; procedure, shortened: as §1
Mus musculus [13] = test: Inhibition of DMBA-initiated/TPA-promoted carcinogenesis in ICR mouse assessed as mouse bearing papillomas at 85 nmol administered 1 hr before TPA treatment measured after 16 weeks by two-stage carcinogenesis test; format: functional; design: scale not given: the % may be the effect or the level left; procedure, shortened: as §1
Mus musculus [14] = test: Inhibition of DMBA-initiated/TPA-promoted carcinogenesis in ICR mouse assessed as mouse bearing papillomas at 85 nmol administered 1 hr before TPA treatment measured after 5 weeks by two-stage carcinogenesis test; format: functional; design: scale not given: the % may be the effect or the level left; procedure, shortened: as §1
Mus musculus [15] = test: Inhibition of DMBA-initiated/TPA-promoted carcinogenesis in ICR mouse assessed as mouse bearing papillomas at 85 nmol administered 1 hr before TPA treatment measured after 3 weeks by two-stage carcinogenesis test; format: functional; design: scale not given: the % may be the effect or the level left; procedure, shortened: as §1
Mus musculus [16] = test: Inhibition of DMBA-initiated/TPA-promoted carcinogenesis in ICR mouse assessed as mouse bearing papillomas at 85 nmol administered 1 hr before TPA treatment measured after 20 weeks by two-stage carcinogenesis test; format: functional; design: scale not given: the % may be the effect or the level left; procedure, shortened: as §1
Mus musculus [17] = test: Inhibition of DMBA-initiated/TPA-promoted carcinogenesis in ICR mouse assessed as mouse bearing papillomas at 85 nmol administered 1 hr before TPA treatment measured after 14 weeks by two-stage carcinogenesis test; format: functional; design: scale not given: the % may be the effect or the level left; procedure, shortened: as §1
Mus musculus [18] = test: Inhibition of DMBA-initiated/TPA-promoted carcinogenesis in ICR mouse assessed as mouse bearing papillomas at 85 nmol administered 1 hr before TPA treatment measured after 10 weeks by two-stage carcinogenesis test; format: functional; design: scale not given: the % may be the effect or the level left; procedure, shortened: as §1
Mus musculus [19] = test: Inhibition of DMBA-initiated/TPA-promoted carcinogenesis in ICR mouse assessed as mouse bearing papillomas at 85 nmol administered 1 hr before TPA treatment measured after 17 weeks by two-stage carcinogenesis test; format: functional; design: scale not given: the % may be the effect or the level left; procedure, shortened: as §1
Mus musculus [20] = test: Inhibition of DMBA-initiated/TPA-promoted carcinogenesis in ICR mouse assessed as mouse bearing papillomas at 85 nmol administered 1 hr before TPA treatment measured after 19 weeks by two-stage carcinogenesis test; format: functional; design: scale not given: the % may be the effect or the level left; procedure, shortened: as §1
Mus musculus [21] = test: Toxicity in topically treated ICR mouse assessed as lesional damage; format: organism-based; details: in vivo, topical_or_ocular; procedure, shortened: as §2
Mus musculus [22] = species on record: Mus musculus; test: Toxicity in ICR mouse assessed as change in body weight; format: organism-based; details: in vivo
Procedure, shortened: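 Mice from the DMBA/TPA two-stage skin study received topical test compound in acetone before each TPA promotion. Body-weight gain was followed during the 20-week experiment. Food and water ad libitum, five mice per cage at 24 ± 2 °C.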

Mus musculus [23] = test: Inhibition of DMBA-initiated/TPA-promoted carcinogenesis in ICR mouse assessed as mouse bearing papillomas at 85 nmol administered 1 hr before TPA treatment measured after 7 weeks by two-stage carcinogenesis test; format: functional; design: scale not given: the % may be the effect or the level left; procedure, shortened: as §1
Mus musculus [24] = test: Inhibition of DMBA-initiated/TPA-promoted carcinogenesis in ICR mouse assessed as mouse bearing papillomas at 85 nmol administered 1 hr before TPA treatment measured after 12 weeks by two-stage carcinogenesis test; format: functional; design: scale not given: the % may be the effect or the level left; procedure, shortened: as §1

SMILES: Clc1nc2ccccc2nc1Sc1nc2ccccc2[nH]1
- viability at 1000 molar ratio ([1]; Raji cells): 60%

SMILES: N#Cc1c(-c2ccccc2)nc(Sc2nc3ccccc3nc2Cl)[nH]c1=O
- viability at 1000 molar ratio ([1]; Raji cells): 60%

SMILES: C=CCn1c(=O)c(N/N=C/c2ccccc2OC)nc2ccccc21
- viability at 1000 molar ratio ([1]; Raji cells): 60%

SMILES: Nc1nc2ccccc2[nH]c1=O
- viability at 1000 molar ratio ([1]; Raji cells): 60%

SMILES: N#Cc1c(-c2ccc(O)cc2)nc(Sc2nc3ccccc3nc2Cl)[nH]c1=O
- viability at 1000 molar ratio ([1]; Raji cells): 60%

SMILES: C=CCn1c(=O)c(N/N=C/c2ccccc2)nc2ccccc21
- viability at 1000 molar ratio ([1]; Raji cells): 60%

SMILES: C=CCN(/N=C/c1ccccc1OC)c1nc2ccccc2n(CC=C)c1=O
- Activity (Mus musculus [2]): 0%
- viability at 1000 molar ratio ([1]; Raji cells): 60%
- Activity (Mus musculus [3]): 0%
- Activity (Mus musculus [4]): Non-toxic
- Activity (Mus musculus [5]): 26.6%
- Activity (Mus musculus [6]): 13.3%
- Activity (Mus musculus [7]): 0%
- Activity (Mus musculus [8]): 13.3%
- Activity (Mus musculus [9]): 60%
- Activity (Mus musculus [10]): 80%
- Activity (Mus musculus [11]): 0%
- Activity (Mus musculus [12]): 46.6%
- Activity (Mus musculus [13]): 66.6%
- Activity (Mus musculus [14]): 0%
- Activity (Mus musculus [15]): 0%
- Activity (Mus musculus [16]): 86.6%
- Activity (Mus musculus [17]): 60%
- Activity (Mus musculus [18]): 20%
- Activity (Mus musculus [19]): 73.3%
- Activity (Mus musculus [20]): 86.6%
- Activity (Mus musculus [21]): Non-toxic
- Activity (Mus musculus [22]): Non-toxic
- Activity (Mus musculus [23]): 0%
- Activity (Mus musculus [24]): 33.3%

SMILES: c1ccc2nc3c(nc2c1)nc1ccccn13
- viability at 1000 molar ratio ([1]; Raji cells): 60%

SMILES: N#Cc1c(-c2ccc(F)cc2)nc(Sc2nc3ccccc3nc2Cl)[nH]c1=O
- viability at 1000 molar ratio ([1]; Raji cells): 60%

SMILES: NNc1nc2ccccc2[nH]c1=O
- viability at 1000 molar ratio ([1]; Raji cells): 60%

SMILES: CCOC(=O)Cn1c(=O)c(N/N=C/c2ccccc2OC)nc2ccccc21
- viability at 1000 molar ratio ([1]; Raji cells): 60%

SMILES: Clc1nc2ccccc2nc1Cl
- viability at 1000 molar ratio ([1]; raji): 50%

SMILES: c1ccc2nc3c(nc2c1)[nH]c1cccc[n+]13
- viability at 1000 molar ratio ([1]; Raji cells): 60%

SMILES: O=c1[nH]c2ccccc2nc1N/N=C/c1ccccc1
- viability at 1000 molar ratio ([1]; Raji cells): 60%

SMILES: Oc1nc2ccccc2nc1O
- viability at 1000 molar ratio ([1]; Raji cells): 60%

SMILES: COc1ccccc1/C=N/Nc1nc2ccccc2[nH]c1=O
- viability at 1000 molar ratio ([1]; Raji cells): 60%

SMILES: O=c1[nH]c2ccccc2nc1Cl
- viability at 1000 molar ratio ([1]; Raji cells): 50%

SMILES: CCOC(=O)Cn1c(=O)c(N/N=C/c2ccccc2)nc2ccccc21
- viability at 1000 molar ratio ([1]; Raji cells): 60%

SMILES: Clc1nc2ccccc2nc1SCc1nc2ccccc2[nH]1
- viability at 1000 molar ratio ([1]; Raji cells): 60%

SMILES: CCOC(=O)CN(/N=C/c1ccccc1OC)c1nc2ccccc2n(CC(=O)OCC)c1=O
- viability at 1000 molar ratio ([1]; Raji cells): 60%
